# Data reported in ChEMBL document CHEMBL1138807, “4,5-dihydro-1H-pyrazole derivatives with inhibitory nNOS activity in rat brain: synthesis and structure-activity relationships” (J Med Chem, 2004).
# Legend:
# [1] = molecular target: Kynurenine 3-monooxygenase (Rattus norvegicus) (UniProt O88867); assay: Percent kynurenine 3-hydroxylase activity determined by the conversion of L-kynurenine to 3-hydroxykynurenine in rat striatum at 1 mM concentration of compound (value is mean +/- SEM); format: tissue-based
# Outline: (§1)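 Enzyme source: rat striatal pellet (sucrose homogenate, 10000g), resuspended in 0.14 M KCl, 20 mM phosphate, pH 7. Incubation in 0.1 M phosphate, 4 mM MgCl2, 100 µM L-kynurenine with NADPH; compound 1 mM final in DMSO; 37 °C, 60 min. Stopped with cold perchloric acid. 3-Hydroxykynurenine measured by HPLC with electrochemical detection against a DHBA internal standard; activity expressed as nmol/h/g wet brain.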
# [2] = molecular target: Nitric oxide synthase 1 (Rattus norvegicus) (UniProt P29476); assay: Percent inhibition towards rat striatal neuronal nitric oxide synthase (nNOs) at 1 mM concentration (value is mean +/- SEM)
# Outline: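 Rat striatal crude homogenate (two striata homogenized in Tris buffer with protease inhibitors, pH 7.6; 1000g supernatant). Conversion of L-[3H]-arginine to L-[3H]-citrulline in 25 mM Tris, 30 µM H4-biopterin, 10 µM FAD, 0.1 mM CaCl2, 10 µM L-arginine plus 50 nM tracer. Started with 0.75 mM NADPH; compound 1 mM final in DMSO; 37 °C, 30 min. Citrulline separated on Dowex-50W and counted by scintillation. Blank omits NADPH. Three experiments in triplicate, four rat striata each.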
# [3] = molecular target: Kynurenine 3-monooxygenase (Rattus norvegicus) (UniProt O88867); assay: Inhibitory activity against kynurenine 3-hydroxylase at 1 mM concentration; outline: as §1
# Nitric oxide synthase 1 (Rattus norvegicus), sequence (P29476 whole entry): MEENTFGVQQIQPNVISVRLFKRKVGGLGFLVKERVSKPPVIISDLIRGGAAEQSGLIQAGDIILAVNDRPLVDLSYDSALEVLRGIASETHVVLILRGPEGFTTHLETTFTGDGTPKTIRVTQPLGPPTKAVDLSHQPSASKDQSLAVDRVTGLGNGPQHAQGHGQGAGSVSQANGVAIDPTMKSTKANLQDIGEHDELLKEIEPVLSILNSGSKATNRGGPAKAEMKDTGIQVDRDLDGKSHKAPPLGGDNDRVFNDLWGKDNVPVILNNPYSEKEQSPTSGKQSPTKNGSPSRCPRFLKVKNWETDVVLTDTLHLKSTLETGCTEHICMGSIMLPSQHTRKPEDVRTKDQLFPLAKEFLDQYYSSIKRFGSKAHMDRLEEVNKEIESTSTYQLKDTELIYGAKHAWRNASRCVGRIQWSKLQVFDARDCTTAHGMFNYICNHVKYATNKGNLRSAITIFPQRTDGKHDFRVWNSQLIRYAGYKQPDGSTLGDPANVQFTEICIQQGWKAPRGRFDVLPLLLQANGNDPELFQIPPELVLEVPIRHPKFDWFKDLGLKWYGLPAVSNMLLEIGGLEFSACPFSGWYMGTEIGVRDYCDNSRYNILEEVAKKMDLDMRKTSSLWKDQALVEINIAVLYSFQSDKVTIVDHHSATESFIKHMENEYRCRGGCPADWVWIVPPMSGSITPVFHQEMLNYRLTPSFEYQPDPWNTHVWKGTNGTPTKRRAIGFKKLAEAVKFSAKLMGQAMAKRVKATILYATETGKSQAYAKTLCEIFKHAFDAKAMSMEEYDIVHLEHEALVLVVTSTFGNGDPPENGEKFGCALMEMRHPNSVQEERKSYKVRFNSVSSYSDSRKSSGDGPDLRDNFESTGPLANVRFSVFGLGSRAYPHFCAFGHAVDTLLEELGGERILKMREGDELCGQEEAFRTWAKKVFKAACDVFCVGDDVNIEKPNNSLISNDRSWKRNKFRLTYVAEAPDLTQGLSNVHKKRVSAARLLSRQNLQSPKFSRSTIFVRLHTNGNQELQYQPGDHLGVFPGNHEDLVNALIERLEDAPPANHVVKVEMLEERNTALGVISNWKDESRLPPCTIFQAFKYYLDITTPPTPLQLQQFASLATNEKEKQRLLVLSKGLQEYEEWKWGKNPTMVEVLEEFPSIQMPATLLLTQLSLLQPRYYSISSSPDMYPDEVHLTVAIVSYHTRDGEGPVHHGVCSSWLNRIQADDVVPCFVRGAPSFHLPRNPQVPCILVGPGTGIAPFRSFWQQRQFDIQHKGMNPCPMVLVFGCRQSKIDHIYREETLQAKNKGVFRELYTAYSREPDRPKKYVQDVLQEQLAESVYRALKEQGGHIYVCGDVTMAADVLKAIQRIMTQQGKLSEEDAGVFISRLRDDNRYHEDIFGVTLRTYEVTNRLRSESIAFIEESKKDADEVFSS
# Kynurenine 3-monooxygenase (Rattus norvegicus), sequence (O88867 whole entry, looked up): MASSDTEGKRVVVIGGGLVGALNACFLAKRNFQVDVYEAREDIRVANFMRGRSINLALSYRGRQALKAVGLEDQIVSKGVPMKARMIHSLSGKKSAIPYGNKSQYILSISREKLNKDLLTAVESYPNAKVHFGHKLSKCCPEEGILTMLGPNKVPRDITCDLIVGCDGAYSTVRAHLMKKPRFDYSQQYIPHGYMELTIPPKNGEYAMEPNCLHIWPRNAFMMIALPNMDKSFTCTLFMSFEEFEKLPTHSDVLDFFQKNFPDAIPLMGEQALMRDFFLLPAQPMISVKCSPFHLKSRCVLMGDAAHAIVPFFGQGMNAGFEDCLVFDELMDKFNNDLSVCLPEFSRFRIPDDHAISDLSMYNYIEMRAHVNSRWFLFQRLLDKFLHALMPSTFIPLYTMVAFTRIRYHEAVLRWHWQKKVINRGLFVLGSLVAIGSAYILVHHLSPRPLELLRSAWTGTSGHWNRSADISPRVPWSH
SMILES,Activity [1] [%],inhibition [2] [%],inhibition [3] [%]
CC(=O)N1CCC(c2cc(Cl)ccc2N)=N1,111,47.6,
COc1ccc(N)c(C2=NN(C(C)=O)CC2)c1,98.8,38,
Nc1ccc(Cl)cc1C1=NN(C(=O)C2CC2)CC1,98.1,70.2,
CCC(=O)N1CCC(c2cc(OC)ccc2N)=N1,81.1,53.3,18.9
CCCC(=O)N1CCC(c2cc(OC)ccc2N)=N1,96.4,34.7,
Nc1ccccc1C1=NN(C(=O)C2CC2)CC1,86.9,38.8,
CCC(=O)N1CCC(c2ccccc2N)=N1,85.2,36.5,
CCCC(=O)N1CCC(c2ccccc2N)=N1,85,52.4,
CCCCC(=O)N1CCC(c2cc(OC)ccc2N)=N1,120,49.8,
CC(=O)N1CCC(c2ccccc2N)=N1,77.8,33.7,22.1
CCCC(=O)N1CCC(c2cc(Cl)ccc2N)=N1,97.7,34.4,
CCCC(=O)NC(CC(=O)c1cc(OC)ccc1N)C(=O)O (stereo not drawn),88.7,45,
COc1ccc(N)c(C2=NN(C(=O)C3CC3)CC2)c1,123,62.2,
COc1ccc(N)c(C(=O)CC(NC(C)=O)C(=O)O)c1 (stereo not drawn),101,68.5,
Nc1ccccc1C1=NN(C(=O)c2ccccc2)CC1,82.5,57,
COc1ccc(N)c(C2=NN(C(=O)c3ccccc3)CC2)c1,,58.9,
COc1ccc(N)c(C2=NN(C(=O)C3CCC3)CC2)c1,96.5,38.3,
Nc1ccc(Cl)cc1C1=NN(C(=O)c2ccccc2)CC1,106,61.1,
CCC(=O)N1CCC(c2cc(Cl)ccc2N)=N1,97.7,46.1,
COc1ccc(N)c(C2=NN(C(=O)C3CCCCC3)CC2)c1,87.4,62.2,
COc1ccc(N)c(C2=NN(C(=O)C3CCCC3)CC2)c1,105,49.9,
